Source: ChEMBL document CHEMBL2176948 (J Med Chem, 2012)
Active and inactive are the calls of the source. The rule behind the calls is not given here.

Key:
HT-29 [1] = experiment: Cytotoxicity against human HT-29 cells after 96 hrs by MTT assay; format: functional, cell-based; settings: HT-29, 96 h
How it was run: (§1)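 Cells were grown in RPMI 1640 with 1 mM sodium pyruvate, 2 mM L-glutamine and 10% FBS. They were seeded at 1 × 10⁴ cells/mL and left overnight at 37 °C in 5% CO₂. Medium was then replaced with a broad concentration range of compound diluted from DMSO (final DMSO ≤0.1%). After 96 h exposure, growth was read by MTT.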

DLD-1 [2] = experiment: Cytotoxicity against human DLD1 cells after 96 hrs by MTT assay; format: functional, cell-based; settings: DLD-1, 96 h; how it was run: as §1
MDA-MB-231 = experiment: Cytotoxicity against human MDA-MB-231 cells after 96 hrs by MTT assay; format: functional, cell-based; settings: MDA-MB-231, 96 h; how it was run: as §1
HT-29 [3] = experiment: Cell cycle arrest in human HT-29 cells assessed as accumulation at G2/M phase at 40 nM after 48 hrs by FACS analysis; format: functional
HeLa [4] = experiment: Cytotoxicity against human HeLa cells expressing class 3 tubulin after 96 hrs by MTT assay; format: functional, cell-based
How it was run: (§2)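 Parental HeLa cells and a transfected class III β-tubulin-overexpressing variant were seeded at 1 × 10⁴ cells/mL and held overnight at 37 °C, 5% CO₂. Compounds in DMSO were diluted in complete medium over a broad range (final DMSO ≤0.1%) and exposed for 96 h. Read-out was MTT. IC50 is the mean ± standard error of at least four independent assays.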

[5] = Cytotoxicity against human A2780AD cells expressing p-gp after 96 hrs by MTT assay; format: functional, cell-based; settings: A2780 ADR
How it was run: (§3)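 Cells were seeded at 1 × 10⁴ cells/mL in 96-well format and incubated overnight at 37 °C in 5% CO₂. Medium was replaced with serial compound dilutions from DMSO stocks in complete medium (final DMSO ≤0.1%). Chemosensitivity was read by MTT after 96 h.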

HT-29 [6] = experiment: Induction of ABCB1 mRNA expression in human HT-29 cells at 1/10 IC50 to IC50 after 96 hrs by RT-PCR analysis; format: functional, cell-based
How it was run: (§4)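 HT29 and DLD-1 cells were seeded at 5 × 10⁵ cells/dish, incubated overnight, then treated for 96 h. Total RNA was isolated, and ABCB1 and ABCG2 mRNA were measured by quantitative RT-PCR. Fold induction is target/PPIA signal relative to the control ratio, from three independent PCR analyses. Statistics: paired two-tailed t test with two-way ANOVA and Bonferroni correction.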

HT-29 [7] = experiment: Cell cycle arrest in human HT-29 cells assessed as accumulation at G2/M phase at 40 nM after 24 hrs by FACS analysis; format: functional
DLD-1 [8] = experiment: Induction of ABCB1 mRNA expression in human DLD1 cells at 1/10 IC50 to IC50 after 96 hrs by RT-PCR analysis; format: functional, cell-based; how it was run: as §4
HeLa [9] = experiment: Cytotoxicity against human HeLa cells after 96 hrs by MTT assay; format: functional, cell-based; how it was run: as §2
HT-29 [10] = experiment: Induction of ABCG2 mRNA expression in human HT-29 cells at 1/10 IC50 to IC50 after 96 hrs by RT-PCR analysis; format: functional, cell-based; how it was run: as §4
DLD-1 [11] = experiment: Induction of ABCG2 mRNA expression in human DLD1 cells at 1/10 IC50 to IC50 after 96 hrs by RT-PCR analysis; format: functional, cell-based; how it was run: as §4
[12] = tested on: A2780 (human ovarian carcinoma); experiment: Cytotoxicity against human A2780 cells after 96 hrs by MTT assay; settings: A2780, 96 h
Liver = experiment: Metabolic stability of the compound in mouse liver homogenates at 100 uM after 2 hrs; format: ADME, tissue-based; settings: tissue homogenate
A2780 ADR = experiment: Effect on ABCB1 level in human A2780AD cells expressing p-gp; format: functional, cell-based
A549 = experiment: Cytotoxicity against human A549 cells after 96 hrs by MTT assay in presence of fumitremorgin-C; format: functional, cell-based; how it was run: as §3
HT-29 [13] = experiment: Induction of microtubule disruption in human HT-29 cells assessed as change […] cell morphology and cytoskeletal organization after 24 hrs by immunostaining; format: cell-based
How it was run: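 HT29 cells on glass coverslips were allowed to adhere for 24 h, then exposed to 5, 50 and 500 nM for 24 h. Cells were fixed in methanol at −20 °C for 30 min and stained with mouse anti-α-tubulin (1:500, 30 min, rt), then TRITC anti-mouse IgG (1:50, 30 min). Images were taken by confocal microscopy and compared with untreated cells.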

Structure (SMILES): COc1ccc(CN[C@H]2CCc3cc(OC)c(OC)c(OC)c3-c3ccc(OC)c(=O)cc32)cc1
- IC50 (HT-29 [1]): 51 nM
- IC50 (DLD-1 [2]): 15.7 nM
- IC50 (MDA-MB-231): 93 nM

Structure (SMILES): COc1cc2c(c(OC)c1OC)-c1ccc(OC)c(=O)cc1[C@@H](NCc1ccc(Cl)cc1)CC2
- IC50 (DLD-1 [2]): 32.6 nM

Structure (SMILES): COc1cc2c(c(OC)c1OC)-c1ccc(OC)c(=O)cc1[C@@H](NC(C)=O)CC2 [COLCHICINE]
- Activity (HT-29 [3]): Active
- IC50 (HeLa [4]): 9.7 nM
- IC50 [5]: 16.8 nM
- Activity (HT-29 [6]): Active
- Activity (HT-29 [7]): Active
- Activity (DLD-1 [8]): inactive
- IC50 (HeLa [9]): 8.2 nM
- IC50 (HT-29 [1]): 69.2 nM
- Activity (HT-29 [10]): Active
- Activity (DLD-1 [11]): inactive
- IC50 (DLD-1 [2]): 15.6 nM
- IC50 (MDA-MB-231): 37 nM
- IC50 [12]: 6.7 nM

Structure (SMILES): COc1cc2c(c(OC)c1OC)-c1ccc(OC)c(=O)cc1[C@@H](NCc1ccc(F)c(F)c1)CC2
- Activity (HT-29 [3]): 91.2%
- IC50 (HeLa [4]): 14.1 nM
- IC50 [5]: 17.2 nM
- Activity (HT-29 [6]): Active
- Activity (HT-29 [7]): 92.5%
- Activity (DLD-1 [8]): inactive
- Stability (Liver): Stable
- IC50 (HeLa [9]): 25.3 nM
- IC50 (HT-29 [1]): 4.3 nM
- Activity (HT-29 [10]): Active
- Activity (A2780 ADR): inactive
- Activity (A549): Active
- Activity (DLD-1 [11]): inactive
- IC50 (DLD-1 [2]): 1.61 nM
- IC50 (MDA-MB-231): 16 nM
- IC50 [12]: 18.8 nM
- Activity (HT-29 [13]): Dose-dependent effect

Structure (SMILES): COc1cc2c(c(OC)c1OC)-c1ccc(OC)c(=O)cc1[C@@H](NCc1cc(F)cc(F)c1)CC2
- IC50 (HT-29 [1]): 52 nM
- IC50 (DLD-1 [2]): 35.2 nM
- IC50 (MDA-MB-231): 523 nM

Structure (SMILES): COc1cc2c(c(OC)c1OC)-c1ccc(OC)c(=O)cc1[C@@H](NCc1cc(F)c(F)c(F)c1)CC2
- IC50 (HT-29 [1]): 64.5 nM
- IC50 (DLD-1 [2]): 36.2 nM
- IC50 (MDA-MB-231): 92.2 nM

Structure (SMILES): COc1cc2c(c(OC)c1OC)-c1ccc(OC)c(=O)cc1[C@@H](NCc1ccc(F)cc1)CC2
- IC50 (DLD-1 [2]): 11.4 nM

Structure (SMILES): CC(=O)O[C@H]1C(=O)[C@@]2(C)[C@H]([C@H](OC(=O)c3ccccc3)[C@]3(O)C[C@H](OC(=O)[C@H](O)[C@@H](NC(=O)c4ccccc4)c4ccccc4)C(C)=C1C3(C)C)[C@]1(OC(C)=O)CO[C@@H]1C[C@@H]2O [PACLITAXEL]
- IC50 [5]: > 1000 nM
- IC50 [12]: 1.1 nM

Structure (SMILES): COc1cc2c(c(OC)c1OC)-c1ccc(OC)c(=O)cc1[C@@H](NCc1ccc(Br)cc1)CC2
- IC50 (DLD-1 [2]): 31.2 nM

Structure (SMILES): COc1cc2c(c(OC)c1OC)-c1ccc(OC)c(=O)cc1[C@@H](NCc1cccc(F)c1F)CC2
- IC50 (HT-29 [1]): 7.43 nM
- IC50 (DLD-1 [2]): 4.67 nM
- IC50 (MDA-MB-231): 86 nM

Structure (SMILES): COc1cc2c(c(OC)c1OC)-c1ccc(OC)c(=O)cc1[C@@H](NCc1cccc(F)c1)CC2
- IC50 (HT-29 [1]): 63.4 nM
- IC50 (DLD-1 [2]): 51.6 nM
- IC50 (MDA-MB-231): 89.1 nM

Structure (SMILES): COc1cc2c(c(OC)c1OC)-c1ccc(OC)c(=O)cc1[C@@H](NCc1ccc(I)cc1)CC2
- IC50 (DLD-1 [2]): 35.9 nM
